{"source": "ChEMBL document CHEMBL1122522", "about": "“Conformationally restricted retinoids” (1984)", "key": {"Cricetinae gen. sp. [1]": {"tested_on": "Cricetinae gen. sp.", "test": "Activity of compound the was expressed as ratio of active hamster tracheal organ cultures(TOC) to the total cultures at 10e-10 M concentration; 3/14", "assay_type": "functional, Cricetulus griseus, Trachea", "outline": "(§1)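 Tracheal organ cultures came from vitamin A-deficient hamsters. Each culture was scored for reversal of keratinization and reported as active cultures out of total cultures at each retinoid concentration tested (10⁻⁸ to 10⁻¹² M). The protocol followed earlier published methods.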"}, "Cricetinae gen. sp. [2]": {"tested_on": "Cricetinae gen. sp.", "test": "Molarity required to effect reversal of keratinization in 50% of cultures.", "assay_type": "functional, Cricetulus griseus"}, "Cricetinae gen. sp. [3]": {"tested_on": "Cricetinae gen. sp.", "test": "Activity of compound the was expressed as ratio of active hamster tracheal organ cultures(TOC) to the total cultures at 10e-8 M concentration; 8/8", "assay_type": "functional, Cricetulus griseus, Trachea", "outline": "as §1"}, "Cricetinae gen. sp. [4]": {"tested_on": "Cricetinae gen. sp.", "test": "Activity of compound the was expressed as ratio of active hamster tracheal organ cultures(TOC) to the total cultures at 10e-9 M concentration; 8/14", "assay_type": "functional, Cricetulus griseus, Trachea", "outline": "as §1"}, "[5]": {"biological_target": "T1, Ornithine decarboxylase (Mus musculus) (UniProt P00860)", "T1 sequence (whole entry)": "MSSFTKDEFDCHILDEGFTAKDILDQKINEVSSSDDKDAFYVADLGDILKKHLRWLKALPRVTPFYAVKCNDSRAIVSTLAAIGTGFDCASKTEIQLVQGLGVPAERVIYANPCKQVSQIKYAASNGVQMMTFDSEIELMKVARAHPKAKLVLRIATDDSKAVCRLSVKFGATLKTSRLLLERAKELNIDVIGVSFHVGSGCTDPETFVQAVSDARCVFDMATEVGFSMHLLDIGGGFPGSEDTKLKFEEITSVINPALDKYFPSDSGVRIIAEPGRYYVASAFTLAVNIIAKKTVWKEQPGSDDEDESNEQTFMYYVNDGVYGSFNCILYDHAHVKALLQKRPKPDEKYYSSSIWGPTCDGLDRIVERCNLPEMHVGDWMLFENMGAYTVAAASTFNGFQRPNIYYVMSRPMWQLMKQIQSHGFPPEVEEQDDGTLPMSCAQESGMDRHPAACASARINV", "test": "Inhibition of the induction of ornithine decarboxylase in mouse epidermis by the tumor promoter 12-O-tetradecanoylphorbol-13-acetate (ODC) at dose 17 nmol * p<0.05"}, "[6]": {"biological_target": "T1, Ornithine decarboxylase (Mus musculus)", "test": "Inhibition of the induction of ornithine decarboxylase in mouse epidermis by the tumor promoter 12-O-tetradecanoylphorbol-13-acetate (ODC) at dose 1.7 nmol * p<0.02"}, "Cricetinae gen. sp. [7]": {"tested_on": "Cricetinae gen. sp.", "test": "Activity of compound the was expressed as ratio of active hamster tracheal organ cultures(TOC) to the total cultures at 10e-10 M concentration; 2/7", "assay_type": "functional, Cricetulus griseus, Trachea", "outline": "as §1"}, "Cricetinae gen. sp. [8]": {"tested_on": "Cricetinae gen. sp.", "test": "Molarity required to effect reversal of keratinization in 50% of the cultures", "assay_type": "functional, Cricetulus griseus", "outline": "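Tracheal organ cultures from vitamin A-deficient hamsters were scored for reversal of keratinization across a range of molar retinoid concentrations. The value is the concentration reversing keratinization in 50% of cultures, read from active/total culture counts.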"}, "Cricetinae gen. sp. [9]": {"tested_on": "Cricetinae gen. sp.", "test": "Activity of compound the was expressed as ratio of active hamster tracheal organ cultures(TOC) to the total cultures at 10e-9 M concentration; 1/6", "assay_type": "functional, Cricetulus griseus, Trachea", "outline": "as §1"}, "[10]": {"biological_target": "T1, Ornithine decarboxylase (Mus musculus)", "test": "Inhibition of the induction of ornithine decarboxylase in mouse epidermis by the tumor promoter 12-O-tetradecanoylphorbol-13-acetate (ODC) at dose 17 nmol; Inhibition not significant"}, "[11]": {"biological_target": "T1, Ornithine decarboxylase (Mus musculus)", "test": "Inhibition of the induction of ornithine decarboxylase in mouse epidermis by the tumor promoter 12-O-tetradecanoylphorbol-13-acetate (ODC) at dose 1.7 nmol; Inhibition not significant"}, "Cricetinae gen. sp. [12]": {"tested_on": "Cricetinae gen. sp.", "test": "Activity of compound the was expressed as ratio of active hamster tracheal organ cultures(TOC) to the total cultures at 10e-12 M concentration; 6/15", "assay_type": "functional, Cricetulus griseus, Trachea", "outline": "as §1"}, "Cricetinae gen. sp. [13]": {"tested_on": "Cricetinae gen. sp.", "test": "Activity of compound the was expressed as ratio of active hamster tracheal organ cultures(TOC) to the total cultures at 10e-10 M concentration; 15/15", "assay_type": "functional, Cricetulus griseus, Trachea", "outline": "as §1"}, "Cricetinae gen. sp. [14]": {"tested_on": "Cricetinae gen. sp.", "test": "Activity of compound the was expressed as ratio of active hamster tracheal organ cultures(TOC) to the total cultures at 10e-11 M concentration; 15/15", "assay_type": "functional, Cricetulus griseus, Trachea", "outline": "as §1"}, "Mus musculus [15]": {"organism": "Mus musculus", "test": "Tested for relative activity in a 20-week anti-papilloma experiment in female CD-1 mice at dose 0.17 nmol", "assay_type": "functional", "outline": "(§2)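 Female Charles River CD-1 mice, 8 weeks old, in random groups of 25–30, were shaved 2 days before initiation with 200 nmol DMBA in acetone on the back. From 2 weeks on, 8.5 nmol TPA was applied twice weekly for 20 weeks. Retinoid in 0.2 mL acetone, or acetone alone for controls, was given 1 h before each TPA dose. Papillomas were counted weekly, and mean papillomas per mouse were compared with controls at 20 weeks.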"}, "Mus musculus [16]": {"organism": "Mus musculus", "test": "Tested for relative activity in a 20-week anti-papilloma experiment in female CD-1 mice at dose 1.7 nmol", "assay_type": "functional", "outline": "as §2"}, "Mus musculus [17]": {"organism": "Mus musculus", "test": "Tested for relative activity in a 20-week anti-papilloma experiment in female CD-1 mice at dose 17 nmol; e-Animalsdied at 3-7 weeks", "assay_type": "functional, organism-based", "outline": "as §2"}, "Mus musculus [18]": {"organism": "Mus musculus", "test": "Percent decrease in average number of papillomas 0.17 at dose*-p<0.001", "assay_type": "functional", "outline": "as §2"}, "Mus musculus [19]": {"organism": "Mus musculus", "test": "Percent decrease in average number of papillomas 1.7 at dose*-p<0.001", "assay_type": "functional", "outline": "as §2"}, "[20]": {"biological_target": "T1, Ornithine decarboxylase (Mus musculus)", "test": "TInhibition of the induction of ornithine decarboxylase in mouse epidermis by the tumor promoter 12-O-tetradecanoylphorbol-13-acetate (ODC) at dose 1.7 nmol*-p<0.001"}, "[21]": {"biological_target": "T1, Ornithine decarboxylase (Mus musculus)", "test": "Inhibition of the induction of ornithine decarboxylase in mouse epidermis by the tumor promoter 12-O-tetradecanoylphorbol-13-acetate (ODC) at dose 17 nmol*-p<0.001"}, "[22]": {"test": "Mortality range in days at dose 20 umol/kg day; 6-8", "assay_type": "functional, Mus musculus", "outline": "(§3)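 Adult female Swiss mice (20–25 g) had chow and water ad libitum. The retinoid was homogenized as a suspension in aqueous 8% Cremophor EL plus 10% propylene glycol. It was given ip as 10 weekday injections over 14 days. Controls received vehicle alone. Survivors were weighed on days 1, 5, 10 and 15, and dates of death were recorded. Survival was scored at days 8 and 15.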"}, "[23]": {"test": "Mortality range in days at dose 30 umol/kg day; 10-15", "assay_type": "functional, Mus musculus", "outline": "as §3"}, "[24]": {"test": "Mortality range in days at dose 30 umol/kg day; 7-10", "assay_type": "functional, Mus musculus", "outline": "as §3"}, "[25]": {"test": "Mortality range in days at dose 30 umol/kg day; 7-11", "assay_type": "functional, Mus musculus", "outline": "as §3"}, "[26]": {"test": "Percent survivors at dose 1.0 umol/kg day", "assay_type": "functional, Mus musculus", "outline": "as §3"}, "[27]": {"test": "Percent survivors at dose 10 umol/kg day", "assay_type": "functional, Mus musculus", "outline": "as §3"}, "[28]": {"test": "Percent survivors at dose 30 umol/kg day", "assay_type": "functional, Mus musculus", "outline": "as §3"}, "Mus musculus [29]": {"organism": "Mus musculus", "test": "Tested for relative activity in a 20-week anti-papilloma experiment in female CD-1 mice at dose 170 nmol;d- Animals died at 1-2 weeks", "assay_type": "functional, organism-based", "outline": "as §2"}, "[30]": {"test": "Percent survivors at dose 3.3 umol/kg day", "assay_type": "functional, Mus musculus", "outline": "as §3"}}, "note": "Calls of active or inactive are those of the source. The calls are words filed in the database; no cut-off is given here.", "data": [{"smiles": "C/C(=C\\c1ccc(C(=O)O)cc1)c1ccc2c(c1)C1CCC2C1", "note": "(stereo not given)", "values": [{"measurement": "Activity", "setting": "Cricetinae gen. sp. [1]", "value": 3, "unit": "%"}, {"measurement": "ED50", "setting": "Cricetinae gen. sp. [2]", "value": "6e-10"}, {"measurement": "Activity", "setting": "Cricetinae gen. sp. [3]", "value": 8, "unit": "%"}, {"measurement": "Activity", "setting": "Cricetinae gen. sp. [4]", "value": 57, "unit": "%"}, {"measurement": "inhibition", "setting": "[5]", "value": 69, "unit": "%"}, {"measurement": "inhibition", "setting": "[6]", "value": 33, "unit": "%"}]}, {"smiles": "CCOC(=O)c1cccc(/C=C(C)/C=C/C2=C(C)CCCC2(C)C)c1", "values": [{"measurement": "Activity", "setting": "Cricetinae gen. sp. [7]", "value": 2, "unit": "%"}, {"measurement": "ED50", "setting": "Cricetinae gen. sp. [8]", "value": ">1e-08"}, {"measurement": "Activity", "setting": "Cricetinae gen. sp. [9]", "value": 1, "unit": "%"}, {"measurement": "inhibition", "setting": "[10]", "value": 6, "unit": "%"}, {"measurement": "inhibition", "setting": "[11]", "value": 13, "unit": "%"}]}, {"smiles": "C/C(=C\\c1ccc(C(=O)O)cc1)c1ccc2c(c1)C(C)(C)CCC2(C)C", "values": [{"measurement": "Activity", "setting": "Cricetinae gen. sp. [12]", "value": 6, "unit": "%"}, {"measurement": "Activity", "setting": "Cricetinae gen. sp. [13]", "value": 15, "unit": "%"}, {"measurement": "Activity", "setting": "Cricetinae gen. sp. [14]", "value": 15, "unit": "%"}, {"measurement": "ED50", "setting": "Cricetinae gen. sp. [2]", "value": "1e-12"}, {"measurement": "Activity", "setting": "Mus musculus [15]", "value": 73, "unit": "%"}, {"measurement": "Activity", "setting": "Mus musculus [16]", "value": 50, "unit": "%"}, {"measurement": "Activity", "setting": "Mus musculus [17]", "value": "inactive"}, {"measurement": "Decrease", "setting": "Mus musculus [18]", "value": 62.9, "unit": "%"}, {"measurement": "Decrease", "setting": "Mus musculus [19]", "value": 92.3, "unit": "%"}, {"measurement": "inhibition", "setting": "[20]", "value": 89, "unit": "%"}, {"measurement": "inhibition", "setting": "[21]", "value": 91, "unit": "%"}, {"measurement": "Mortality range", "setting": "[22]", "value": 8, "unit": "days"}, {"measurement": "Mortality range", "setting": "[23]", "value": 15, "unit": "days"}, {"measurement": "Mortality range", "setting": "[24]", "value": 10, "unit": "days"}, {"measurement": "Mortality range", "setting": "[25]", "value": 11, "unit": "days"}, {"measurement": "Survivors at day 8", "setting": "[26]", "value": 100, "unit": "%"}, {"measurement": "Survivors at day 15", "setting": "[26]", "value": 30, "unit": "%"}, {"measurement": "Survivors at day 8", "setting": "[27]", "value": 87, "unit": "%"}, {"measurement": "Survivors at day 15", "setting": "[27]", "value": 0, "unit": "%"}, {"measurement": "Survivors at day 8", "setting": "[28]", "value": 50, "unit": "%"}, {"measurement": "Survivors at day 15", "setting": "[28]", "value": 0, "unit": "%"}, {"measurement": "Activity", "setting": "Mus musculus [29]", "value": "inactive"}, {"measurement": "Survivors at day 8", "setting": "[30]", "value": 97, "unit": "%"}, {"measurement": "Survivors at day 15", "setting": "[30]", "value": 0, "unit": "%"}]}]}
